ERAP1 inh = human ERAP1 aminopeptidase inhibitors, primary screen, biochemical, single point, plate reader; recombinant ERAP1, Leu-AMC fluorescence, 60 min; 340,000 compounds, 0.15% hits; inhibition, % at 10.7 µM; Endoplasmic reticulum aminopeptidase 1 (Homo sapiens), Q9NZ08;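 active = mean replicate inhibition of at least 30%, or all replicates individually reaching that 30% level; inactive = mean below 30% and not every replicate reaching it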
rRNA inh HTS = reduced GFP signal of wild-type E. coli, primary screen, bacterial rRNA inhibitor project, GFP/RFP fluorescence, OD600, single point. AID 720706, 2013. 350,000 compounds, 1.6% hits. GFP signal change (wild-type ribosome), % (test concentration not listed). E. coli WT GFP vs humanized-ribosome RFP mutants, 24 h; hits give low values; DMSO median 0, no signal -100;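 active = significant combined selectivity score with lowered wild-type GFP, culture density cut under 30%, mutant RFP and density less affected; inactive = any of these conditions unmet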
E-selectin induc = E-selectin induction in HUVECs, primary screen, imaging, HUVEC, immunofluorescence imaging, single point; P16581; normalized: neutral wells 0, TNF-alpha wells 100; activation, % at 7.58 µM; 260,000 compounds, 0.37% hits; AID 686992, 2013;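 active = mean E-selectin-positive cell signal at least 10% of the positive control, reached in at least 60% of replicates, without over 20% cell loss; inconclusive = no rule given, readout overlaps actives, possibly toxicity-flagged; inactive = the rest, including those meeting only one limit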
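Read-out: % PE-positive cells | Test system: HUVEC | Doses: One compound dose added by pin transfer | Buffer or medium: EGM-2 over gelatin coat | Signal: Immunofluorescence imaging | Benchmarks: TNF-alpha, DMSO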
S100A4 inh HTS = inhibitors of S100A4-myosin IIA peptide binding, primary screen, biochemical, fluorescence polarization, TAMRA-MyoIIA peptide. Protein S100-A4 (Homo sapiens), P26447. AID 652163, 2013. 360,000 compounds, 0.14% hits. inhibition, % at 10.7 µM;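 active = mean inhibition of at least 70% across replicates, with every replicate also reaching that level; inconclusive = mean inhibition reaches 70% but some replicates fall short; inactive = mean inhibition below 70%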
Target sequence (P26447 whole entry, looked up): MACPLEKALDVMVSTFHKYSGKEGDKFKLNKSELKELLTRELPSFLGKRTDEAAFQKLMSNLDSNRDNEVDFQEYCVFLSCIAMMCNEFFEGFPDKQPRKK
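Material: human S100A4 monomer with TAMRA-labelled myosin IIA peptide; buffer or medium: HEPES pH 7.2 with CaCl2, KCl, NaCl, DTT, Triton; compound dosing: one concentration per compound; schedule: 5 min incubation before reading; benchmarks: neutral control DMSO, positive control TFP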
SIRT5 block = SIRT5 desuccinylase inhibitors, primary screen, biochemical, fluorescence imaging, single point, set 5. NAD-dependent protein deacylase sirtuin-5, mitochondrial (Homo sapiens), Q9NXA8. Purified SirT5, succinyl-peptide AMC, trypsin-coupled fluorescence. inhibition, % at 15 µM. 330,000 compounds, 1.1% hits. AID 652115, 2013; in the data active = inhibition above about 15%; inconclusive = no clear call, values can overlap the other calls
Target sequence (Q9NXA8 whole entry, looked up): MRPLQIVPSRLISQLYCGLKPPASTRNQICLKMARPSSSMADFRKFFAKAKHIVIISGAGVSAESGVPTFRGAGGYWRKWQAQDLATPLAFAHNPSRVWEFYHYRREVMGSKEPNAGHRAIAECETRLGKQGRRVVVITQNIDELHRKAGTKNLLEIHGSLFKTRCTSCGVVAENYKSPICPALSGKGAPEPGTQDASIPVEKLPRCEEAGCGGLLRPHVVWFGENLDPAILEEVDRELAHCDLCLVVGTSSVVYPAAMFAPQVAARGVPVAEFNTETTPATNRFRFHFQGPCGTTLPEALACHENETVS
AF4-AF9 inh = inhibitors of AF4 peptide binding to AF9, primary screen, biochemical, AlphaScreen, biotin-AF4 peptide, FLAG-AF9, single point | Protein AF-9 (Homo sapiens), P42568 | inhibition, % at 10 µM | 350,000 compounds, 0.47% hits;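 active = every replicate reaching a set inhibition limit, whatever the replicate mean, cut at about 25% in these data; inconclusive = mean inhibition reaches that limit but some replicates miss it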
Hits are given with their value. An excerpt weighted towards active compounds, which were near 3.4% of everything screened.

Nc1nc(N)nc(-c2ccc(Oc3ccccc3)cc2)n1 was read as ERAP1 inh inactive, rRNA inh HTS -34.0, S100A4 inh HTS inactive, SIRT5 block inactive and AF4-AF9 inh inactive.
C[C@H](CO)N1C[C@H](C)[C@H](CN(C)C(=O)Nc2cccc3ccccc23)Oc2ncc(/C=C/c3ccccc3)cc2C1=O was read as rRNA inh HTS inactive, E-selectin induc inactive, S100A4 inh HTS inactive, SIRT5 block inactive and AF4-AF9 inh inactive.
`CCOc1ccc(N/C=C/C(=O)c2ccc(OC)c(OC)c2)cc1` gave ERAP1 inh inactive, rRNA inh HTS inactive, S100A4 inh HTS inactive, SIRT5 block inactive and AF4-AF9 inh inactive.
`Cc1ccc(S(=O)(=O)Nc2ccc3c(c2)C(=O)N([C@@H](C)CO)C[C@@H](C)[C@@H](CN(C)C(=O)Nc2ccc4c(c2)OCO4)OCCCC[C@@H](C)O3)cc1` gave ERAP1 inh inactive, rRNA inh HTS inactive, E-selectin induc inactive, S100A4 inh HTS inactive, SIRT5 block inactive and AF4-AF9 inh inactive.
Screening CC(=O)NC(c1ccc(C(C)C)cc1)c1ccc2cccnc2c1O (centres undefined) returned ERAP1 inh inactive, rRNA inh HTS inactive, E-selectin induc inactive, S100A4 inh HTS inactive, SIRT5 block inactive and AF4-AF9 inh inactive.
COc1ccc(/C=C/C(=O)c2ccc(OC)cc2OC)cc1 was read as ERAP1 inh inactive, rRNA inh HTS inactive, S100A4 inh HTS inactive, SIRT5 block inactive and AF4-AF9 inh inactive.
For CSc1nc(N)nc2c1ncn2CC(=O)NCC1CCCO1 (centres undefined) the results were ERAP1 inh inactive, rRNA inh HTS inactive, E-selectin induc inactive, S100A4 inh HTS inactive, SIRT5 block 31 and AF4-AF9 inh inactive.
C[C@@H]1CN(C)C(=O)c2cccc(N)c2O[C@@H]1CN(C)C(=O)OC(C)(C)C was read as rRNA inh HTS inactive.
For CN(C(=O)CCc1nnc(CCCCc2ccccc2)o1)C1CC(C)(C)NC(C)(C)C1 the results were ERAP1 inh inactive, rRNA inh HTS inactive, S100A4 inh HTS inactive, SIRT5 block 26.9 and AF4-AF9 inh inactive.
`CCCC#Cc1ccc2c(c1)[C@@H]1[C@@H](CCN1S(=O)(=O)c1cn(C)cn1)[C@@H](CO)N2` gave rRNA inh HTS inactive.
For CN1CCN(c2ccc(NC(=O)COc3cccc4ccccc34)cc2)CC1 the results were ERAP1 inh inactive, rRNA inh HTS inactive, E-selectin induc inactive, S100A4 inh HTS inactive, SIRT5 block inactive and AF4-AF9 inh inactive.
For COC(=O)c1c(NC(C)=O)sc2c1CCN(Cc1ccccc1)C2 the results were ERAP1 inh inactive, rRNA inh HTS inactive, E-selectin induc inactive, S100A4 inh HTS inactive, SIRT5 block 18 and AF4-AF9 inh inactive.
Cc1ccc(/C=C/C(=O)c2ccc(O)cc2)cc1 was read as ERAP1 inh inactive, rRNA inh HTS -27.3, E-selectin induc inactive, S100A4 inh HTS inactive, SIRT5 block inactive and AF4-AF9 inh inactive.
For O=C(C[C@H]1CC[C@H](NC(=O)C2CCC2)[C@H](CO)O1)NCC1CC1 the results were ERAP1 inh inactive, rRNA inh HTS inactive, E-selectin induc inactive, S100A4 inh HTS inactive, SIRT5 block inactive and AF4-AF9 inh inactive.
For CC(C)CC#Cc1cnc2c(c1)C(=O)N([C@H](C)CO)C[C@H](C)[C@@H](CN(C)C(=O)CCN1CCCCC1)O2 the results were ERAP1 inh inactive, rRNA inh HTS inactive, E-selectin induc inactive, S100A4 inh HTS inactive, SIRT5 block inactive and AF4-AF9 inh inactive.
O=C(/C=C/c1ccccc1)c1ccc(NC2=NCCCS2)cc1 was read as ERAP1 inh inactive, rRNA inh HTS -26, E-selectin induc inactive, S100A4 inh HTS inactive, SIRT5 block inactive and AF4-AF9 inh inactive.
`CN1c2ccc(-c3ccccc3F)cc2[C@H]2[C@H](CCN2S(=O)(=O)c2ccc(F)cc2)[C@H]1CO` gave rRNA inh HTS inactive, E-selectin induc inactive, S100A4 inh HTS inactive and SIRT5 block inactive.
NNc1nc2sc3c(c2c(=O)n1Cc1ccccc1)CCC3 was read as ERAP1 inh inactive, rRNA inh HTS -33.5, E-selectin induc inactive, S100A4 inh HTS inactive, SIRT5 block inactive and AF4-AF9 inh inactive.
O=C(/C=C/c1ccc([N+](=O)[O-])cc1)OCC(=O)c1ccc[nH]1 was read as ERAP1 inh inactive, rRNA inh HTS inactive, E-selectin induc inactive, S100A4 inh HTS inactive, SIRT5 block 22.7 and AF4-AF9 inh inactive.
CCOc1ccccc1C1NC(=O)NC(C)=C1C(=O)OCc1ccccc1 (centres undefined) was read as ERAP1 inh inactive, rRNA inh HTS inactive, S100A4 inh HTS inactive, SIRT5 block inactive and AF4-AF9 inh inactive.
Screening C[C@H]1CN([C@@H](C)CO)C(=O)c2ccccc2-c2ccccc2CO[C@H]1CN(C)Cc1ccccc1C(F)(F)F returned ERAP1 inh inactive, rRNA inh HTS inactive, E-selectin induc inactive, S100A4 inh HTS inactive, SIRT5 block 17 and AF4-AF9 inh inactive.
CNC(=S)N1CCN(c2nc(-c3ccc(Cl)cc3)cs2)CC1 was read as ERAP1 inh inactive, rRNA inh HTS -25, S100A4 inh HTS inactive, SIRT5 block inactive and AF4-AF9 inh inactive.
Screening Cc1noc(C)c1NC(=O)N(C)C[C@H]1OCCCC[C@@H](C)Oc2ccc(NS(=O)(=O)c3c(C)noc3C)cc2C(=O)N([C@H](C)CO)C[C@H]1C returned ERAP1 inh inactive, rRNA inh HTS inactive, E-selectin induc inactive, S100A4 inh HTS inactive, SIRT5 block inactive and AF4-AF9 inh inactive.
Nc1ccc2c(S(=O)(=O)O)cccc2c1S(=O)(=O)O was read as ERAP1 inh inactive, rRNA inh HTS inactive, E-selectin induc inactive, S100A4 inh HTS inactive and AF4-AF9 inh inactive.
COc1ccccc1/C=C/C(=O)NC(=S)N(C)C1CCCCC1 was read as ERAP1 inh inactive, rRNA inh HTS -24.3, S100A4 inh HTS inactive, SIRT5 block inactive and AF4-AF9 inh inactive.

Assay outcomes: PubChem BioAssay, Broad Institute
